From article PMC3698760 (Journal of the American Heart Association: Cardiovascular …, 2013)
Entries after “also recorded” stand apart in the source; their conditions may differ.

How the values were obtained:
A172 human glioblastoma = experiment: Cellular cholesterol efflux in A172 human cells; assay type: cell-based; details: 4 hours
Procedure, shortened: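 A172 human glioblastoma cells were grown in DMEM with 10% FBS and antibiotics, then labelled with ³H‑cholesterol. Efflux ran in serum‑free medium with 0.2% BSA, 5 μmol/L T0901317 and 5 μmol/L 9‑cis‑retinoic acid, with or without 10 μmol/L probucol. Acceptor was human apoA‑I or test peptide at 20 μg/mL, or a molar dose series, for 4 h. n=4–5; mean±SD.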

ABCA1 [1] = biological target: T1, ABCA1 (Homo sapiens, UniProt O95477); experiment: Cholesterol efflux in COS-7 cells transiently transfected with human ABCA1 cDNA; assay type: cell-based; details: 20 μg/mL, 4 hours, n=6 to 7
Procedure, shortened: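 COS‑7 cells were kept in DMEM with 10% FBS and antibiotics and seeded at 80–90% confluence. They were transfected by lipofection with human ABCA1 cDNA in pcDNA3.1 (with ABCG1 in pEdsRed‑N1), or with mock vector. Cells were then ³H‑cholesterol labelled, and efflux was measured in serum‑free medium with 0.2% BSA.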

ABCA1 [2] = biological target: T1, ABCA1; experiment: Cholesterol efflux in CHO-ldlA7 cells transfected with human ABCA1 cDNA; assay type: cell-based; details: 20 μg/mL, 4 hours, n=6
Procedure, shortened: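 CHO-ldlA7 cells seeded at 80–90% confluence were transiently transfected (Lipofectamine 2000) with human ABCA1 cDNA in pcDNA3.1 or with empty vector (mock). Cells were labelled with ³H-cholesterol in serum-free medium with 0.2% BSA. Efflux over 4 h was measured with or without 20 μg/mL human apoA-I or test peptide; n=6.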

[3] = test system: monocyte‐derived macrophages from an ABCA1‐deficient Tangier disease patient; assay type: cell-based, human; details: 20 μg/mL, 4 hours, n=4
Procedure, shortened: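 Peripheral blood monocyte‑derived macrophages came from a healthy volunteer and a Tangier disease patient, with ethics approval and written consent. Cells were isolated by Lymphoprep density separation and labelled with ³H‑cholesterol. Efflux was run in serum‑free 0.2% BSA medium with or without 20 μg/mL human apoA‑I or test peptide for 4 h. n=4; mean±SD.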

[4] = test system: monocyte chemoattractant protein‐1 (MCP‐1); experiment: Plasma MCP-1 by ELISA; assay type: in vivo; details: high dose (50 mg/kg), 16 weeks, apoE−/− mice
Procedure, shortened: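 Overnight-fasted plasma collected from high-fat-fed apoE−/− mice after 16 weeks of i.p. dosing 3 times weekly (10 or 50 mg/kg per day, or scrambled peptide). High-sensitivity CRP and MCP-1 were quantified with commercial ELISA kits.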

T1 sequence (O95477 whole entry): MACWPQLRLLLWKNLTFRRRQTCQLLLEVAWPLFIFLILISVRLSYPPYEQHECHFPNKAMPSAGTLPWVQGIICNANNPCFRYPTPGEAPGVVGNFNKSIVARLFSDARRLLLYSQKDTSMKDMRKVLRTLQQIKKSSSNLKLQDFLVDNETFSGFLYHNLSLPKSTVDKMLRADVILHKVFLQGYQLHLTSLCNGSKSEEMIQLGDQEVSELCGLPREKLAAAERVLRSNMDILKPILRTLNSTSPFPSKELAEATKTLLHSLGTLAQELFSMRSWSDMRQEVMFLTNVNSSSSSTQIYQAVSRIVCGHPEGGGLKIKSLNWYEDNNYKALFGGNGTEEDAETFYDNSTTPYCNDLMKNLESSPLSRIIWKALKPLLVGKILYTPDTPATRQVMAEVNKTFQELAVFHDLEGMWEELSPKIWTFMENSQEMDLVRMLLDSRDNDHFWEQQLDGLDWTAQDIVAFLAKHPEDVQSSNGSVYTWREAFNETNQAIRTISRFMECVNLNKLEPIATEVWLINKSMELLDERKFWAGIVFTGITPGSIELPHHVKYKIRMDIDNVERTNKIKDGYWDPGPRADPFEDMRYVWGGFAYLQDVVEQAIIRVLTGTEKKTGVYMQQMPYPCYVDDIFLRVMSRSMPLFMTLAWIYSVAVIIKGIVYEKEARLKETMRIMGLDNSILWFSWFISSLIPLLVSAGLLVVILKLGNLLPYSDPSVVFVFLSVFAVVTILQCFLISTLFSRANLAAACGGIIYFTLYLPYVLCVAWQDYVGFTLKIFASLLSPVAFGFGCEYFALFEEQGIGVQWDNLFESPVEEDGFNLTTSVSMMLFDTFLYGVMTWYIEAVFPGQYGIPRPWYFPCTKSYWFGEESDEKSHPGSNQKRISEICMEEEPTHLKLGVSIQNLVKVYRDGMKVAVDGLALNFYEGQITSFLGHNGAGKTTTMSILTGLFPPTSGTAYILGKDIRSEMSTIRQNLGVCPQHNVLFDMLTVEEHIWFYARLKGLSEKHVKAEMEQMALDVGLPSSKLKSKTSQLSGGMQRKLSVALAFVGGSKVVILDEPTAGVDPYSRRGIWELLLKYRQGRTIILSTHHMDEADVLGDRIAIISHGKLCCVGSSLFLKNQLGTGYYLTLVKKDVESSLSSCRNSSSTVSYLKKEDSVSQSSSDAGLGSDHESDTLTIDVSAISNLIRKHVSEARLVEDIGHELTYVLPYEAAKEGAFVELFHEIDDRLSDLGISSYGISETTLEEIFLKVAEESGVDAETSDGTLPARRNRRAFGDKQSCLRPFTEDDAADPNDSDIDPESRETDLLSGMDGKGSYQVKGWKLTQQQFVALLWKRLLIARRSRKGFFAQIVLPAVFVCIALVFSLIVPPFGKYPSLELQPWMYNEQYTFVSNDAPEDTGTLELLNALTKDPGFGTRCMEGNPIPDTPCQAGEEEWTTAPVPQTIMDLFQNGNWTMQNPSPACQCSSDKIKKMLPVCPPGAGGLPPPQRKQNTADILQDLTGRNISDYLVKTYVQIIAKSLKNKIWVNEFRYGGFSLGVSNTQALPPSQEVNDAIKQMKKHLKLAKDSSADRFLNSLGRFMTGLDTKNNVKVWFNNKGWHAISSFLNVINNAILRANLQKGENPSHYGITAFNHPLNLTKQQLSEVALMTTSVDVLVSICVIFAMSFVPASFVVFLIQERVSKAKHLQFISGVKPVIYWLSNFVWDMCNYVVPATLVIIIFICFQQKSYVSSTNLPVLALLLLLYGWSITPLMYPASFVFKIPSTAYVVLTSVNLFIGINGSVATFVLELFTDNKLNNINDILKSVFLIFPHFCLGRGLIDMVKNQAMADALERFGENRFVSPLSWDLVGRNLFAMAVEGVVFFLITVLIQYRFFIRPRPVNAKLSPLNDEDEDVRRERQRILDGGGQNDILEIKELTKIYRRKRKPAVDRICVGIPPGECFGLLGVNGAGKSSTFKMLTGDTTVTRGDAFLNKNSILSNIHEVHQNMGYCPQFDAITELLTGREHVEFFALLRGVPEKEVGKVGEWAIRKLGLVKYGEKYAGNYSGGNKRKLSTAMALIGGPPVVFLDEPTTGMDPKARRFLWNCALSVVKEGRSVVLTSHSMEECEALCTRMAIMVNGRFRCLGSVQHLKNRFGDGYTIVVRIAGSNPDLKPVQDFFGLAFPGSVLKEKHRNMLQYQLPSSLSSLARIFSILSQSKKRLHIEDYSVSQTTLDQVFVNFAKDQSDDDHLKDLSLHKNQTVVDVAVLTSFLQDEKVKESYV

Substance: H-ALEHLFTLYEKALKALEDLLKKLL-OH [FAMP5]
- dose dependence of cholesterol efflux on a molar basis (A172 human glioblastoma; A172 cells, presence or absence of 5 μmol/L T0901317 or 9-cis-retinoic acid, n=4): dose‐dependent induction of cholesterol efflux with saturation effects
- cellular cholesterol efflux: differences of terminal end modifications (A172 human glioblastoma; A172 cells, 20 μg/mL, n=5): no influence by the modification of terminal ends
- effect of ABCA1 inactivation (probucol) on peptide-mediated cholesterol efflux (A172 human glioblastoma; probucol 10 μmol/L, 20 μg/mL): drastically inhibited; also recorded: not completely abolished
- cholesterol efflux after transient transfection with ABCA1 cDNA vs mock (ABCA1 [1]): significantly upregulated
- cholesterol efflux after transient transfection with ABCA1 cDNA vs mock (ABCA1 [2]): significantly upregulated
- cholesterol efflux in Tangier disease macrophages vs healthy subject [3]: suppressed
- plasma MCP‐1 levels [4]: significantly reduced
